Results: ChEMBL document CHEMBL3414525, “Macrocyclic compounds as anti-cancer agents: design and synthesis of multi-acting inhibitors against HDAC, FLT3 and JAK2” (Eur J Med Chem, 2015)
Calls of active or inactive are those of the source. The rule behind the calls is not given here.

Legend:
Histone deacetylase = test: Inhibition of HDAC (unknown origin) using Fluor de Lys substrate after 2 hrs by microplate reader; format: protein assay, Homo sapiens
[1] = Antiproliferative activity against human HL60 cells assessed as growth inhibition after 48 hrs by CellTiter-Glo assay; format: functional; settings: HL-60, 48 h
K562 = test: Antiproliferative activity against human K562 cells assessed as growth inhibition after 48 hrs by CellTiter-Glo assay; format: functional; settings: K562, 48 h
HEL = test: Antiproliferative activity against human HEL cells assessed as growth inhibition after 48 hrs by CellTiter-Glo assay; format: functional
[2] = biological target: T1, Receptor-type tyrosine-protein kinase FLT3 (Homo sapiens, UniProt P36888); test: Inhibition of human recombinant FLT3 after 1 hr by LanthaScreen assay platform
T1 sequence (P36888 whole entry): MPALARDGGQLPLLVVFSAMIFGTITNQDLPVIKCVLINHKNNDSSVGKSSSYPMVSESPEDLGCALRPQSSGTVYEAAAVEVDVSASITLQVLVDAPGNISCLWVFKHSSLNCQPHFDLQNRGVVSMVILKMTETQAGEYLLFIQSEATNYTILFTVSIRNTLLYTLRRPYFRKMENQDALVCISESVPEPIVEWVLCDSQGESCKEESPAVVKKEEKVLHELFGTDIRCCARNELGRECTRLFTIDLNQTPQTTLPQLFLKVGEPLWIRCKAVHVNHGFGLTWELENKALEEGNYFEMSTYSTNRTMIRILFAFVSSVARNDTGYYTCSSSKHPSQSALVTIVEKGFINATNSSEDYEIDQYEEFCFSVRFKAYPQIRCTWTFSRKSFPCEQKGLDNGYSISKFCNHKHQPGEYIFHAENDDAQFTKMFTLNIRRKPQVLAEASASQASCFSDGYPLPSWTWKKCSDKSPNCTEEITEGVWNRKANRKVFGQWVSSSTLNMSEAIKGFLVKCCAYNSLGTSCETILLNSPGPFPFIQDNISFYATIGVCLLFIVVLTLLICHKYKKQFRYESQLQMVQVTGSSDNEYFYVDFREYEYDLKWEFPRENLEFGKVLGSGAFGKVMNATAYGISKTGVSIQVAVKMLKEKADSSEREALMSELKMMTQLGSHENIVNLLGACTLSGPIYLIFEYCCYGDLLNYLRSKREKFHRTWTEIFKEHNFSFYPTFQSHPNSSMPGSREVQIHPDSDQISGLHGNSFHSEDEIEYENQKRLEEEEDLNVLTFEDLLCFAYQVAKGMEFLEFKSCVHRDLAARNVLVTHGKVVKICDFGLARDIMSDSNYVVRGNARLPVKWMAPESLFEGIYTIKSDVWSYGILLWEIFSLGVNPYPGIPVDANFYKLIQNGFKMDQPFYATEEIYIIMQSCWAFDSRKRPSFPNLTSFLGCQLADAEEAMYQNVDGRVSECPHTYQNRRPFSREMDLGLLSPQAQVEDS
Procedure, shortened: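 TR-FRET binding format. Recombinant FLT3 incubated 1 h at room temperature with Eu-anti-His antibody, Alexa Fluor 647-labelled kinase tracer 236 and varied compound concentrations. Signal read as the 665/615 nm emission ratio. Values are means ± SD of three independent experiments.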

[3] = biological target: T2, Tyrosine-protein kinase JAK2 (Homo sapiens, UniProt O60674); test: Inhibition of human recombinant JAK2 using Z'LYTETry6 peptide substrate after 1 hr by microplate reader
MV4-11 [4] = test: Antiproliferative activity against human MV4-11 cells assessed as growth inhibition after 48 hrs by CellTiter-Glo assay; format: functional; settings: MV4-11, 48 h
[5] = Antiproliferative activity against human HCT116 cells assessed as growth inhibition after 48 hrs by SRB assay; format: functional; settings: HCT-116, 48 h
MCF7 = test: Antiproliferative activity against human MCF7 cells assessed as growth inhibition after 48 hrs by SRB assay; format: functional; settings: MCF7, 48 h
MDA-MB-435 = test: Antiproliferative activity against human MDA-MB-435 cells assessed as growth inhibition after 48 hrs by SRB assay; format: functional; settings: MDA-MB-435, 48 h
NCI-H460 = test: Antiproliferative activity against human NCI-H460 cells assessed as growth inhibition after 48 hrs by SRB assay; format: functional; settings: NCI-H460, 48 h
[6] = Antiproliferative activity against human OVCAR5 cells assessed as growth inhibition after 48 hrs by SRB assay; format: functional; settings: OVCAR-5, 48 h
[7] = biological target: Histone deacetylase (Homo sapiens) (UniProt Q13547+O15379+Q9UBN7+Q92769+Q9UQL6+Q8WUI4+Q9BY41+Q96DB2+P56524+Q9UKV0+Q969S8); test: Induction of HDAC-mediated histone H3 acetylation in human MV4-11 cells after 24 hrs by Western blot analysis; format: cell-based
Procedure, shortened: (§1)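 Cells plated at 0.2 × 10⁶ per mL with or without varied compound concentrations, incubated 24 h, then lysed in whole-cell lysis buffer. Total extracts run on SDS-PAGE and western blotted with antibodies to acetyl-histone H3, acetyl-tubulin, tubulin, phospho-FLT3 Y591, phospho-JAK2 Y1007/1008, phospho-STAT5 Y694 and phospho-AKT T308. HRP-labelled secondary antibodies used for detection.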

Tubulin (Homo sapiens) = Tubulin (Homo sapiens) (UniProt P68371+Q9H4B7+P0DPH7+P68366+Q13509+Q71U36+P04350+Q3ZCM7+P07437+P68363+Q9BQE3+Q6PEY2+Q13885+Q9BVA1+Q9BUF5); test: Induction of tubulin acetylation in human MV4-11 cells after 24 hrs by Western blot analysis; format: cell-based; procedure, shortened: as §1
[8] = biological target: T2, Tyrosine-protein kinase JAK2; test: Decrease in JAK2 phosphorylation in human HEL cells at 0.1 to 0.5 uM after 24 hrs by Western blot analysis; format: cell-based; procedure, shortened: as §1
MV4-11 [9] = test: Inhibition of STAT5 phosphorylation in human MV4-11 cells after 24 hrs by Western blot analysis; format: cell-based; procedure, shortened: as §1
MV4-11 [10] = test: Inhibition of AKT phosphorylation in human MV4-11 cells after 24 hrs by Western blot analysis; format: cell-based; procedure, shortened: as §1
[11] = biological target: Receptor-type tyrosine-protein kinase FLT3 (Homo sapiens) (UniProt P36888); settings: HEL, 0.1 to 0.5 uM

T2 sequence (O60674 whole entry): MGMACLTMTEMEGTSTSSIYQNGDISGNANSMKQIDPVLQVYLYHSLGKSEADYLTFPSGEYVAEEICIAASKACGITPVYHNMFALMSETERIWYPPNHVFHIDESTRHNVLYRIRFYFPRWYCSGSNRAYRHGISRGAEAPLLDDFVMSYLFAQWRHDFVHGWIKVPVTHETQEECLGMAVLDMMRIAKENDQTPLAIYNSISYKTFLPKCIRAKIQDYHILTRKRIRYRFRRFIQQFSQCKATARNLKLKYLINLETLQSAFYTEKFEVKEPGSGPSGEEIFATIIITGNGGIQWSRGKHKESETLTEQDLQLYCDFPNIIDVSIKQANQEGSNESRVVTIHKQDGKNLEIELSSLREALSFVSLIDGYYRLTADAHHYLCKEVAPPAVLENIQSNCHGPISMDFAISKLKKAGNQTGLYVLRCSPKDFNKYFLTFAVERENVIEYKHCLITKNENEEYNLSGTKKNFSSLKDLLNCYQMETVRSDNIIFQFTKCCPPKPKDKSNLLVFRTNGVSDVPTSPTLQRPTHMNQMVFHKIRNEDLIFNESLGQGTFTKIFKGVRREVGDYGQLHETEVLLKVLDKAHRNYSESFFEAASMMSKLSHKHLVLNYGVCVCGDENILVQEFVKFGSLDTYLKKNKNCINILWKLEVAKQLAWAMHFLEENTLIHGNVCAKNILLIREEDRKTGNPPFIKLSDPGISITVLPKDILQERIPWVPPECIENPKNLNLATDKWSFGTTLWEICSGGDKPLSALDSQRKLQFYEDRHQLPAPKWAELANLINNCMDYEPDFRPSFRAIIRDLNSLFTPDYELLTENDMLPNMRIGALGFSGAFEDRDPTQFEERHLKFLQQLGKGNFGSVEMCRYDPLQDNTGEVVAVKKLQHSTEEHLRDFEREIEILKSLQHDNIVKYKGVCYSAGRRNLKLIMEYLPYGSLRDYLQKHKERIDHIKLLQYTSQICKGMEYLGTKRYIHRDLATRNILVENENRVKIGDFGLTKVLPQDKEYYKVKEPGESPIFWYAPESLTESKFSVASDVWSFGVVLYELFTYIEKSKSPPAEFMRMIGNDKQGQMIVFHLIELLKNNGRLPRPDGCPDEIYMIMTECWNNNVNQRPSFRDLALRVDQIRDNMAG

Structure (SMILES) | IC50 (Histone deacetylase) | GI50 [1] | GI50 (K562) | GI50 (HEL) | IC50 [2] | IC50 [3] | GI50 (MV4-11 [4]) | GI50 [5] | GI50 (MCF7) | GI50 (MDA-MB-435) | GI50 (NCI-H460) | GI50 [6] | Activity [7] | Activity (Tubulin (Homo sapiens)) | inhibition [8] | inhibition (MV4-11 [9]) | inhibition (MV4-11 [10]) | inhibition [11]
O=C(CCCCCCCC(=O)N1C/C=C/CCOc2cccc(c2)-c2ccnc(n2)Nc2cccc(c2)C1)NO | 0.355 µM | 1.95 µM | 2.02 µM | 6.26 µM |  |  |  |  |  |  |  |  |  |  |  |  |  | 
O=C(CCCCCCN1C/C=C/COCc2cccc(c2)-c2ccnc(n2)Nc2cccc(c2)C1)NO | 0.159 µM | 0.9 µM | 0.94 µM | 0.7 µM | 0.217 µM | 0.613 µM | 0.32 µM | 0.9 µM | 1.13 µM | 1.5 µM | 1.19 µM | 1.42 µM |  |  |  |  |  | 
O=C(CCCCCCCC(=O)N1C/C=C/COCc2cccc(c2)-c2ccnc(n2)Nc2cccc(c2)C1)NO | 0.334 µM | 1.66 µM | 2.64 µM | 4.78 µM | 0.272 µM | 0.835 µM | 0.78 µM |  |  |  |  |  |  |  |  |  |  | 
O=C(CCCCCCC(=O)N1C/C=C/CCOc2cccc(c2)-c2ccnc(n2)Nc2cccc(c2)C1)NO | 0.31 µM | 6.73 µM | 4.79 µM | 5.25 µM | 1.26 µM | 0.558 µM | 5.89 µM |  |  |  |  |  |  |  |  |  |  | 
O=C(CCCCCCC(=O)Nc1ccccc1)NO [VORINOSTAT] |  |  |  |  | > 10 µM | > 10 µM |  |  |  |  |  |  |  |  |  |  |  | 
CN1C/C=C/CCOc2cccc(c2)-c2ccnc(n2)Nc2cccc(c2)C1 [ZOTIRACICLIB] |  | 1.13 µM | 1.23 µM | 0.79 µM | 0.042 µM | 0.17 µM | 0.66 µM |  |  |  |  |  |  |  |  |  |  | 
O=C(CCCCN1C/C=C/COCc2cccc(c2)-c2ccnc(n2)Nc2cccc(c2)C1)NO | 0.158 µM | 2.05 µM | 1.83 µM | 0.49 µM | 0.218 µM | 0.392 µM | 0.37 µM | 0.81 µM | 1.07 µM | 1.88 µM | 1.42 µM | 1.13 µM |  |  |  |  |  | 
O=C(CCCCCCN1C/C=C/CCOc2cccc(c2)-c2ccnc(n2)Nc2cccc(c2)C1)NO | 0.087 µM | 1.03 µM | 1.02 µM | 0.34 µM | 0.087 µM | 0.686 µM | 0.27 µM | 0.82 µM | 0.95 µM | 1.77 µM | 1.07 µM | 1.22 µM | Dose-dependent effect | Dose-dependent effect | Active | Dose-dependent effect | Dose-dependent effect | Dose-dependent effect
O=C(CCCCCCC(=O)N1C/C=C/COCc2cccc(c2)-c2ccnc(n2)Nc2cccc(c2)C1)NO | 0.293 µM | 2.87 µM | 4.39 µM | 5.03 µM | 0.833 µM | 0.684 µM | 1.41 µM |  |  |  |  |  |  |  |  |  |  | 
O=C(CCCCCN1C/C=C/COCc2cccc(c2)-c2ccnc(n2)Nc2cccc(c2)C1)NO | 0.123 µM | 2.3 µM | 2.09 µM | 0.68 µM | 0.288 µM | 0.594 µM | 0.52 µM |  |  |  |  |  |  |  |  |  |  | 
O=C(CCCCN1C/C=C/CCOc2cccc(c2)-c2ccnc(n2)Nc2cccc(c2)C1)NO | 0.251 µM | 3.03 µM | 2.45 µM | 0.51 µM | 0.18 µM | 0.293 µM | 0.66 µM | 1.53 µM | 1.13 µM | 2.72 µM | 1.77 µM | 1.22 µM |  |  |  |  |  | 
O=C(CCCCC(=O)N1C/C=C/CCOc2cccc(c2)-c2ccnc(n2)Nc2cccc(c2)C1)NO | 0.848 µM | 1.27 µM | 1.44 µM | 2.11 µM | 0.556 µM | 0.246 µM | 1.01 µM | 1.59 µM | 2.09 µM | 2.41 µM | 2.25 µM | 1.52 µM |  |  |  |  |  | 
O=C(CCCCC(=O)N1C/C=C/COCc2cccc(c2)-c2ccnc(n2)Nc2cccc(c2)C1)NO | 0.402 µM | 4.43 µM | 4.97 µM | 2.94 µM | 0.221 µM | 0.547 µM | 2.06 µM |  |  |  |  |  |  |  |  |  |  | 
O=C(CCCCCN1C/C=C/CCOc2cccc(c2)-c2ccnc(n2)Nc2cccc(c2)C1)NO | 0.152 µM | 2.62 µM | 2.32 µM | 2.26 µM | 0.108 µM | 1.04 µM | 0.53 µM | 1.33 µM | 1.32 µM | 2.63 µM | 1.6 µM | 1.42 µM |  |  |  |  |  | 
